Results collected from several papers.
Compare with care: the assays were run in different laboratories.
Target: Mitogen-activated protein kinase kinase kinase 7 (MAP3K7, Homo sapiens, UniProt O43318)
Residues used in one study (O43318 1-606): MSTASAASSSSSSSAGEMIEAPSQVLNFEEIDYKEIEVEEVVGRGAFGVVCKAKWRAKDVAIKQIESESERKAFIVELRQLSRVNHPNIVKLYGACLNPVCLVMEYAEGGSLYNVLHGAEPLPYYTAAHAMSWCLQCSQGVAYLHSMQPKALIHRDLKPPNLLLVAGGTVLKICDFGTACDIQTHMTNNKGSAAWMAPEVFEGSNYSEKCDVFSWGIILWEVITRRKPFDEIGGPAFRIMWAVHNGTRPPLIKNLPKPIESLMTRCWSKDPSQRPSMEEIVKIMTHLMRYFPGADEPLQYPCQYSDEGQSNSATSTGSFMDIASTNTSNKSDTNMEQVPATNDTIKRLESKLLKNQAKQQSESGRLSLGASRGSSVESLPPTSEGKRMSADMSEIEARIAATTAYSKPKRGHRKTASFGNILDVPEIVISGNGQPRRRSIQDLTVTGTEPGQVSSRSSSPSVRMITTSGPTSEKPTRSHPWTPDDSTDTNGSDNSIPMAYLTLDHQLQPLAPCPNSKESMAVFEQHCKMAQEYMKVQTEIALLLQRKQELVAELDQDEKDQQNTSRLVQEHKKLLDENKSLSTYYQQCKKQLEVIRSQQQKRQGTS

read-out | technique | tested at | remaining binding | Structure (SMILES)
binding |  | 1 µM | 98% | CN(C)c1ncc(F)c(-c2cnn3ncccc23)n1
binding | competition with immobilised ligand | 1 µM | 0% | O=C(c1ccc(Nc2ncc(Cl)c(-c3ccc(Cl)s3)n2)cc1)N1CCC(N2CCCC2)CC1
binding | competition with immobilised ligand | 0.1 µM | 32% | C[C@@H](c1ccc(-n2cnc3c(N)ncnc32)cc1)N1CCc2nn(C)c(Cc3ccccc3)c2C1=O
binding | competition with immobilised ligand | 1 µM | 100% | CNC(=O)[C@@H]1CC[C@@H](n2c(-c3ccc4cnccc4c3)nc3ccc(C(=O)NCc4cccc(C(N)=O)c4)cc32)C1
binding |  | 1 µM | 36% | CN(C)c1nccc(-c2cnc3ncccn23)n1
cell-free assay | competition with immobilised ligand | 1 µM | 68% | Cc1c(NC(=O)c2cc(C(N)=O)nc3cc(F)ccc23)c(C(F)(F)F)nn1Cc1ccc(C#N)cc1
binding | competition with immobilised ligand | 1 µM | 89% | Nc1ncc2c(n1)-c1c([nH]c3ccc(C#CC4CC4)cc13)CCCC2
binding | competition with immobilised ligand | 1 µM | 4.5% | O=C(NCCCN1CCOCC1)c1ccc(Nc2ncc(Cl)c(-c3ccc(Cl)s3)n2)cc1
binding |  | 1 µM | 97% | CN(C)c1nccc(-c2cnn3ncccc23)n1
binding | competition with immobilised ligand | 1 µM | 31% | O=C(NCCCN1CCOCC1)c1ccc(Nc2nccc(-c3cc4ccccc4s3)n2)cc1
binding | competition with immobilised ligand | 5 µM | 34% | FC(F)(F)Oc1cccc(-c2cnc3ccc(-c4ccncc4)nn23)c1
cell-free assay | competition with immobilised ligand | 1 µM | 100% | C[C@@H](c1cccc(C#N)c1)n1cc(Cl)cc(C(N)=O)c1=N
binding | competition with immobilised ligand | 1 µM | 85% | COc1cnc(Nc2cccc(S(N)(=O)=O)c2)nc1N1CCN(c2ccccc2)CC1
binding | competition with immobilised ligand | 1 µM | 100% | C=CC(=O)N1CCC(C(=O)NCC(=O)N2CCN(c3nc(-c4cnc(N)nc4C(F)F)nc(N4CCOCC4)n3)CC2)CC1
cell-free assay | competition with immobilised ligand | 1 µM | 100% | CC(=O)N1CCC(c2ccc(C(=O)NC3=NCCN3)cc2C(F)(F)F)CC1
binding | competition with immobilised ligand | 1 µM | 73% | O=C(NCC1CCOCC1)c1n[nH]cc1NC(=O)c1c(F)cccc1F
cell-free assay | competition with immobilised ligand | 1 µM | 86% | COc1cc(-c2cn(C3CCc4ccccc4N(CC(F)(F)F)C3=O)nn2)ccc1-n1ccc(C)n1 (stereo not shown)
binding |  | 1 µM | 77% | Cc1cnn2ncc(-c3ccnc(N(C)C)n3)c2c1
cell-free assay | competition with immobilised ligand | 1 µM | 100% | Cc1noc([C@H]2C[C@@H](c3ccc(C(F)(F)F)cc3)CN(C(=O)N3CCS(=O)(=O)C3)C2)n1
binding |  | 1 µM | 100% | N[C@H]1CCN(c2nccc(-c3cnn4ncccc34)n2)C1
cell-free assay | competition with immobilised ligand | 1 µM | 75% | NS(=O)(=O)c1cc(NC(=O)Cc2ccccc2)ccc1Oc1cccc(Cl)c1
binding |  | 1 µM | 81% | C[C@@H]1CCN(c2nccc(-c3cnn4ncccc34)n2)C1
